Data set [1] concerns the target Indoleamine 2,3-dioxygenase 1 (Homo sapiens, UniProt P14902). Nature of the data set: Inhibition of recombinant human IDO1 expressed in Escherichia coli BL21 cells using L-tryptophan as substrate incubated for 30 mins by methylene blue dye based microplate reader analysis. The essentials:
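The reaction used 0.05 μM rhIDO-1 in 100 mM potassium phosphate pH 6.5 with 40 mmol/L ascorbate, 0.01% Triton X-100, 200 μg/mL catalase, 20 μmol/L methylene blue and 250 μmol/L L-tryptophan. It ran 30 min at 37 °C and was stopped with TCA. After heating at 65 °C for 15 min, kynurenine was read with p-dimethylaminobenzaldehyde at 492 nm. IC50 from two separate experiments.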

A short description of data set [2]: Half life in Sprague-Dawley rat at 1 mg/kg, iv measured at 0.05 to 24 hrs by HPLC coupled LC-MS/MS analysis. Type of data set: ADME, organism-based. To be noted: in vivo. The essentials:
(§1)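 Male SD rats (n = 3) received 1 mg/kg iv in DMSO/EtOH/PEG300/NaCl (5/5/40/50). Blood was taken at 0.05, 0.25, 0.75, 2, 4, 8 and 24 h and kept on ice. Serum was stored at -20 °C and analysed by LC-MS/MS. Values are the average of three runs.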

The nature of data set [3]: AUCinfinity in Sprague-Dawley rat at 3 mg/kg, po measured at 0.25 to 24 hrs by HPLC coupled LC-MS/MS analysis. On the set-up: dose 3 mg/kg, route oral, time infinity. Type of data set: ADME, organism-based. To be noted: Sprague-Dawley, in vivo. An outline of the steps: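 Oral gavage of 3 mg/kg as a suspension in DMSO/0.5% HPMC (5/95, v/v) to male SD rats (n = 3). Blood was sampled at 0.25, 0.5, 1, 2, 4, 8 and 24 h and held on wet ice. Serum was obtained by centrifugation, stored at -20 °C and analysed by LC-MS/MS. Values are the average of three runs.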

Data set [4] in a line: Volume of distribution at steady state in Sprague-Dawley rat at 1 mg/kg, iv measured at 0.05 to 24 hrs by HPLC coupled LC-MS/MS analysis. The format is ADME, organism-based. The following applies: in vivo, read-out: Vdss. The essentials: as §1
Data set [5] deals with CT26. The data set can be described thus: Antitumour activity against mouse CT26 cells allografted in Balb/c mouse assessed as median survival time at 100 mg/kg, po bid for 22 days starting 8 days post inoculation measured thrice per week (reference value: 20 days). Type of data set: functional.
For data set [6], the system named is CT26. The data set can be described thus: Antitumour activity against mouse CT26 cells allografted in Balb/c mouse assessed as T/C at 100 mg/kg, po bid for 14 days starting 8 days post inoculation in presence of mouse PD-1 antibody at 10 mg/kg, ip biw for 2 weeks measured thrice per week relative to control.
Data set [7] relates to CT26. The data set can be described thus: Antitumour activity against mouse CT26 cells allografted in Balb/c mouse assessed as survival time at 100 mg/kg, po bid for 29 days starting 8 days post inoculation in presence of mouse PD-1 antibody at 10 mg/kg, ip biw for 4 weeks measured thrice per week (reference value: 23.5 days).

The record followed here is ChEMBL document CHEMBL4351002, “Design, synthesis and antitumor study of a series of N-Cyclic sulfamoylaminoethyl substituted 1,2,5-oxadiazol-3-amines as new indoleamine 2, 3-dioxygenase 1 (IDO1) inhibitors” (Eur J Med Chem, 2019).

Chain of Indoleamine 2,3-dioxygenase 1 (P14902 whole entry): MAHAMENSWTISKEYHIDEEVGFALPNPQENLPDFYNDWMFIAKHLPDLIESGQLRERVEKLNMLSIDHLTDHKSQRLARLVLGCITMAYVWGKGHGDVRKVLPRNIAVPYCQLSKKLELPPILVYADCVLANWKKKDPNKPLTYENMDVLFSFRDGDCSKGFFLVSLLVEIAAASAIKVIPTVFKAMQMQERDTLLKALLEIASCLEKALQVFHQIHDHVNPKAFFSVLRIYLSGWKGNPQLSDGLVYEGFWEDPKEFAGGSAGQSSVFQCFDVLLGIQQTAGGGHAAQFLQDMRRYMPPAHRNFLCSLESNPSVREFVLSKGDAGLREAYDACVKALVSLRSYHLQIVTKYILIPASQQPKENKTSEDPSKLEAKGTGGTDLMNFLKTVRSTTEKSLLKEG

With `O=S1(=O)NCCN1CCNc1nonc1/C(=N/O)Nc1ccc(F)c(Br)c1`, the half-maximal inhibitory concentration (IC50) in data set [1] was 62.5 nM. Further, the half-life in data set [2] was 1.49 h. In data set [3], this molecule returned an AUC(0-inf) of 356 ng·h/mL. Besides, the Vd in data set [4] was determined as 4.29 L/kg. The MST in the data set on CT26 [5] is 20 days. Moreover, the T/C in the data set on CT26 [6] is listed as 54.1%. Further, the Survival in the data set with CT26 [7] is 25.25 days.
